Published values pooled from the literature.
Protocols differ between the studies behind these lines.
Target: Serine/threonine-protein kinase PLK1 (PLK1, Homo sapiens, UniProt P53350)

C[C@@H](c1cccc(C#N)c1)n1cc(Cl)cc(C(N)=O)c1=N
remaining binding (cell-free assay, competition with immobilised ligand; 1 µM): 98%

CN(C)c1nccc(-c2cnn3ncccc23)n1
remaining binding (binding; 1 µM): 56%

COc1cnc(Nc2cccc(S(N)(=O)=O)c2)nc1N1CCN(c2ccccc2)CC1
remaining binding (binding, competition with immobilised ligand; 1 µM): 79%

O=C(NCc1ncc(C(F)(F)F)cc1Cl)c1ccc2c(c1)C1(CCS(=O)(=O)CC1)[C@H](C1CC1)N2S(=O)(=O)c1ccc(F)cc1
remaining binding (cell-free assay, competition with immobilised ligand; 1 µM): 86%

Nc1ncc2c(n1)-c1c([nH]c3ccc(C#CC4CC4)cc13)CCCC2
remaining binding (binding, competition with immobilised ligand; 1 µM): 68%

CN(CCCC(F)(F)F)c1nccc(-c2cnn3ncccc23)n1
remaining binding (binding; 1 µM): 84%

O=C(NCCCN1CCOCC1)c1ccc(Nc2nccc(-c3cc4ccccc4s3)n2)cc1
remaining binding (binding, competition with immobilised ligand; 1 µM): 77%

C[C@@H]1CN(c2ccc3ncc(-c4ccc5[nH]nc(C6CC6)c5c4)n3n2)C[C@H](C)O1
remaining binding (binding, competition with immobilised ligand; 0.5 µM): 96%

C[C@@H](c1ccc(-n2cnc3c(N)ncnc32)cc1)N1CCc2nn(C)c(Cc3ccccc3)c2C1=O
remaining binding (binding, competition with immobilised ligand; 0.1 µM): 86%

CCN1CCN(Cc2ccc(C(=O)Nc3ccc(C)c(Oc4ccc5c(c4)CC(=O)N5)c3)cc2C(F)(F)F)CC1
remaining binding (binding, competition with immobilised ligand; 1 µM): 100%

C[C@@H]1CCN(c2nccc(-c3cnn4ncccc34)n2)C1
remaining binding (binding; 1 µM): 76%

c1cncc(-c2cccc(Nc3nccc(NC4CCCCC4)n3)c2)c1
remaining binding (binding, competition with immobilised ligand; 10 µM): 78%

CCCOc1ccc([C@H]2[C@H](C(=O)O)[C@@H](c3ccc4c(c3)OCO4)CN2CC(=O)Nc2c(CC)cccc2CC)cc1
remaining binding (cell-free assay, competition with immobilised ligand; 1 µM): 80%

N[C@@H]1CCN(c2nccc(-c3cnn4ncccc34)n2)C1
remaining binding (binding; 1 µM): 100%

CN(C(=O)c1ccccc1)c1cc(N(C)c2ccc3c(c2)CCc2ccc(C(=O)NCCN4CCOCC4)cc2C3=O)ccc1F
remaining binding (cell-free assay, competition with immobilised ligand; 1 µM): 100%

O=C(c1ccc(Nc2ncc(Cl)c(-c3ccc(Cl)s3)n2)cc1)N1CCC(N2CCCC2)CC1
remaining binding (binding, competition with immobilised ligand; 1 µM): 61%

CC1=C(C#N)C(c2ccc3c(c2)c(NC(=O)c2ccccc2C)nn3C)C(C#N)=C(C)N1
remaining binding (cell-free assay, competition with immobilised ligand; 1 µM): 85%

O=C(Nc1c[nH]nc1C(=O)NC1CCNCC1)c1cc(F)cc(F)c1
remaining binding (binding, competition with immobilised ligand; 1 µM): 100%

COc1cc(C(=O)N2CCC(N3CCN(C)CC3)CC2)ccc1Nc1ncc2c(n1)N(C)c1ccccc1C(=O)N2C
remaining binding (binding, competition with immobilised ligand; 10 µM): 0.7%

O=C(N[C@H]1CCCCC/C=C\C2C[C@@]2(C(=O)O)NC(=O)[C@@H]2C[C@@H](Oc3ccncc3)CN2C1=O)OC1CCCC1 (some centres unmarked)
remaining binding (binding, competition with immobilised ligand; 1 µM): 71%

CN(C)c1nccc(-c2cnc3ncccn23)n1
remaining binding (binding; 1 µM): 69%

FC(F)(F)Oc1cccc(-c2cnc3ccc(-c4ccncc4)nn23)c1
remaining binding (cell-free assay, competition with immobilised ligand; 5 µM): 93%

CCC(=O)N[C@@H]1CC[C@H](C(=O)N(C)c2ccc(-c3nc4ccccc4o3)cc2)C1
remaining binding (cell-free assay, competition with immobilised ligand; 1 µM): 95%

CC1CCCN1c1nccc(-c2cnn3ncccc23)n1 (centres unmarked)
remaining binding (binding; 1 µM): 100%

c1ccc(N2CCN(Cc3nc4ccccc4[nH]3)CC2)nc1
remaining binding (binding, competition with immobilised ligand; 1 µM): 100%

O=C(c1ccc(Nc2nccc(-c3cc4ccccc4s3)n2)cc1)N1CCC(N2CCCC2)CC1
remaining binding (binding, competition with immobilised ligand; 1 µM): 89%
